Source: ChEMBL document CHEMBL3120162, “Sesquiterpenes from Neurolaena lobata and their antiproliferative and anti-inflammatory activities” (J Nat Prod, 2014)
Active and inactive are the calls of the source. No cut-off for these calls is given here.

Columns and labels:
HUVEC [1] = assay: Inhibition of LPS-induced IL-8 secretion in HUVEC expressing TERT treated for 15 mins prior to LPS challenge measured after 6 hrs by ELISA; type: functional, Homo sapiens
Procedure, shortened: (§1)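 Immortalized HUVEC (hTERT) were grown in medium 199 with 20% FBS, glutamine and ECGS/heparin. Compounds were added in medium with 5% FBS (final 30 μM) 15 min before a stimulus: TNF-α 30 ng/mL or LPS 100 ng/mL final. Media were collected after 6 h and IL-8 protein was measured by ELISA with TMB substrate. Sextuplicates, BAY positive control, ANOVA.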

HUVEC [2] = assay: Inhibition of TNF-alpha-induced IL-8 secretion in HUVEC expressing TERT treated for 15 mins prior to LPS challenge measured after 6 hrs by ELISA; type: functional, Homo sapiens; procedure, shortened: as §1
HUVEC [3] = assay: Inhibition of TNF-alpha-induced IL-8 secretion in HUVEC expressing TERT at 30 uM treated for 15 mins prior to LPS challenge measured after 6 hrs by ELISA; type: functional, cell-based; conditions: Homo sapiens; procedure, shortened: as §1
A2780 = assay: Antiproliferative activity against human A2780 cells assessed as inhibition of cell proliferation after 72 hrs by MTT assay; type: functional, cell-based; conditions: A2780, 72 h
Procedure, shortened: (§2)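 Cells seeded at 5000/well and allowed to attach overnight, then given fresh medium with test agents (from 10 mM DMSO stocks; at most 0.3% DMSO in medium) for 72 h. 5 mg/mL MTT solution was added for 4 h, and formazan was dissolved in DMSO and read at 545 nm. Untreated cells served as negative control and cisplatin as reference. Two plates, ≥5 parallel wells each. IC50 from sigmoidal dose-response fits.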

HUVEC [4] = assay: Inhibition of LPS-induced IL-8 secretion in HUVEC expressing TERT at 30 uM treated for 15 mins prior to LPS challenge measured after 6 hrs by ELISA; type: functional, cell-based; conditions: Homo sapiens; procedure, shortened: as §1
A-431 = assay: Antiproliferative activity against human A431 cells assessed as inhibition of cell proliferation after 72 hrs by MTT assay; type: functional, cell-based; conditions: A-431, 72 h; procedure, shortened: as §2
HeLa = assay: Antiproliferative activity against human HeLa cells assessed as inhibition of cell proliferation after 72 hrs by MTT assay; type: functional, cell-based; procedure, shortened: as §2
MCF7 = assay: Antiproliferative activity against human MCF7 cells assessed as inhibition of cell proliferation after 72 hrs by MTT assay; type: functional, cell-based; conditions: MCF7, 72 h; procedure, shortened: as §2

`Cc1ccc(S(=O)(=O)/C=C/C#N)cc1` was tested, and the “inhibition (INH)” value (HUVEC [1]) was 12.7% and the “inhibition (INH)” value (HUVEC [2]) was 23.7%.

`C=C1C(=O)O[C@@H]2[C@@H]1[C@H](OC(=O)CC(C)C)C[C@@]1(C)[C@H](O)C[C@H](OC(C)=O)C(=C)[C@H]21` (relative stereo) was tested, and the inhibition (HUVEC [3]) was “inactive”, the IC50 (A2780) was 7.2 µM and the inhibition (HUVEC [4]) was “Active”. For the same compound, the IC50 (A-431) was 5.3 µM, the IC50 (HeLa) was greater than 10 µM and the IC50 (MCF7) was greater than 10 µM.

For `C=C1C(=O)O[C@@H]2/C=C(\C)[C@H](O)C[C@H]3O[C@]3(C)C[C@@H](OC(=O)CC(C)C)[C@@H]12` (relative stereo), the inhibition (HUVEC [3]) was “inactive”, the IC50 (A2780) was 4.7 µM and the inhibition (HUVEC [4]) was “Active”. For the same compound, the IC50 (A-431) was 7.2 µM, the IC50 (HeLa) was greater than 10 µM and the IC50 (MCF7) was 7.2 µM.

With `C=C1C(=O)O[C@@H]2[C@@H](O)[C@@H](C)C3=CC(=O)[C@](C)(O3)[C@H](O)[C@@H](OC(=O)CC(C)C)[C@@H]12` (relative stereo) the inhibition (HUVEC [3]) was “inactive”, the IC50 (A2780) was greater than 10 µM and the inhibition (HUVEC [4]) was “Active”. It also gave an IC50 (A-431) greater than 10 µM, an IC50 (HeLa) greater than 10 µM and an IC50 (MCF7) greater than 10 µM.

In the case of `C=C1C(=O)O[C@@H]2C[C@@]3(C)O[C@H](O[C@H]3CC(=O)C(C)=O)[C@@H](OC(=O)CC(C)C)[C@@H]12` (relative stereo), the inhibition (HUVEC [3]) is reported as “inactive”, the IC50 (A2780) is reported as 5.4 µM and the inhibition (HUVEC [4]) is reported as “Active”. It also gave an IC50 (A-431) of 6.8 µM, an IC50 (HeLa) greater than 10 µM and an IC50 (MCF7) greater than 10 µM.

In the case of `C=C1C(=O)O[C@@H]2C[C@]3(C)O[C@@H](O[C@@H]3CC(=O)C(C)=O)[C@@H](OC(=O)CC(C)C)[C@@H]12` (relative stereo), the inhibition (HUVEC [3]) is reported as “inactive”, the IC50 (A2780) is reported as 9.8 µM and the inhibition (HUVEC [4]) is reported as “Active”. The IC50 (A-431) was greater than 10 µM, the IC50 (HeLa) was greater than 10 µM and the IC50 (MCF7) was greater than 10 µM.
